Reference: ChEMBL document CHEMBL4024803, “New Steroidal 4-Aminoquinolines Antagonize Botulinum Neurotoxin Serotype A in Mouse Embryonic Stem Cell Derived Motor Neurons in Postintoxication Model” (J Med Chem, 2018)
≈ marks a conversion by molar mass, not a printed value.

Legend:
[1] = system: Mus musculus; assay: Toxicity in mouse assessed as effect on survival at 160 mg/kg, po administered for 3 days measured after 30 days; format: organism-based; conditions: in vivo, 720 h
Outline: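 Groups of five healthy mice were dosed per os for three consecutive days, suspended in 0.5% hydroxyethylcellulose–0.1% Tween 80. Behaviour and appearance were monitored twice daily for 30 days, with survival assessed at 30 days. Non-toxic was defined as all 5 surviving with normal appearance and behaviour.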

[2] = molecular target: Botulinum neurotoxin type A (Clostridium botulinum) (UniProt P0DPI0); assay: Inhibition of Clostridium botulinum BoNT/A holotoxin-mediated SNAP-25 cleavage in mouse HBG3 cell-derived motor neurons assessed as full length of SNAP-25 at 20 uM preincubated for 30 mins followed by intoxication measured after 4 hrs by Western blot method relative to control; parameters: scale not given: the % may be the effect or the level left
[3] = molecular target: Botulinum neurotoxin type A (Clostridium botulinum) (UniProt P0DPI0); assay: Inhibition of Clostridium botulinum BoNT/A holotoxin-mediated SNAP-25 cleavage in mouse HBG3 cell-derived motor neurons assessed as full length of SNAP-25 at 20 uM treated at 60 mins post intoxication by Western blot method relative to control; parameters: scale not given: the % may be the effect or the level left
[4] = system: Mus musculus; assay: Toxicity in mouse assessed as effect on appearance at 400 to 600 mg/kg, po administered as single dose measured 2 times a day for 30 days; format: organism-based; conditions: in vivo, 720 h
Outline: (§1)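 Two groups of 5 healthy mice each received one oral dose, 400 or 600 mg/kg. Survival, appearance and behaviour were followed for 30 days. Non-toxic was defined as all 5 surviving with normal appearance and behaviour.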

[5] = system: Mus musculus; assay: Toxicity in mouse assessed as effect on behavior at 400 to 600 mg/kg, po administered as single dose measured 2 times a day for 30 days; format: organism-based; conditions: in vivo, 720 h; outline: as §1
[6] = Octanol/TBS buffer distribution co-efficient, […] by shake flask method; format: physicochemical; conditions: octanol/water
[7] = system: Liver; assay: Intrinsic clearance in mouse liver microsomes after 1 hr; format: ADME, microsome
Outline: (§2)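 Substrate-depletion assay: compound incubated with human or mouse liver microsomes for 1 h at 37°C. Half-life and intrinsic clearance derived from compound loss.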

[8] = system: Plasma; assay: Metabolic stability in human plasma assessed as compound remaining after 1 hr; format: ADME, cell-free
Outline: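 Compound incubated in human plasma for 1 h at 37°C; percent remaining determined.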

[9] = molecular target: T1, Cytochrome P450 3A4 (Homo sapiens, UniProt P08684); assay: Inhibition of CYP3A4 (unknown origin) using BQ as substrate; format: ADME
T1 sequence (P08684 whole entry): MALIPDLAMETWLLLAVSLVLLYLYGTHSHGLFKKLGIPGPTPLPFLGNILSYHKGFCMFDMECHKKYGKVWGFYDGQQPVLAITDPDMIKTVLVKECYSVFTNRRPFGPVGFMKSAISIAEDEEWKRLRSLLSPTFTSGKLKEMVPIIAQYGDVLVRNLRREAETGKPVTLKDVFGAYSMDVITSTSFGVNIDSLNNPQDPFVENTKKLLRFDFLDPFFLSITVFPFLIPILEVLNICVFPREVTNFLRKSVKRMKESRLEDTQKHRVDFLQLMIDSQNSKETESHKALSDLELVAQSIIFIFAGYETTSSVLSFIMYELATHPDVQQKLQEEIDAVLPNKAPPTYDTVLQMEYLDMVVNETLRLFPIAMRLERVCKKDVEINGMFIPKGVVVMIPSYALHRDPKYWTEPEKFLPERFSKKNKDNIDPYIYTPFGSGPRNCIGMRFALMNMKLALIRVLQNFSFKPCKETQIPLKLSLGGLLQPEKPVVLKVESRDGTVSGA
Outline: (§3)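 Active CYP450 enzyme incubated at 37°C for a set time with a fluorogenic probe substrate (BQ, DBF or BFC for CYP3A4; CEC for CYP2C19; AMMC for CYP2D6). IC50 derived from net fluorescent signal.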

[10] = molecular target: T1, Cytochrome P450 3A4; assay: Inhibition of CYP3A4 (unknown origin) using DBF as substrate; format: ADME; outline: as §3
[11] = molecular target: T1, Cytochrome P450 3A4; assay: Inhibition of CYP3A4 (unknown origin) using BFC as substrate; format: ADME; outline: as §3
[12] = Solubility of the compound by spectrofluorimetric detection-based shake-flask method; format: physicochemical
[13] = Apparent permeability across basolateral to apical side in MDCK cells expressing MDR1 after 1 hr; format: ADME, cell-based, Canis lupus familiaris; conditions: dog
Outline: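 MDR1-transfected MDCK cell monolayer; compound applied to the basolateral compartment and incubated 1 h at 37°C. Apparent permeability measured in the B→A direction.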

[14] = system: Plasma; assay: Protein binding in human plasma after 4 hrs by equilibrium dialysis method; format: ADME, cell-free
Outline: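 Equilibrium dialysis against buffer, 4 h at 37°C with shaking. After incubation both chambers were matrix-matched and protein-precipitated with cold acetonitrile/water/formic acid containing internal standard. Supernatants were analysed by LC-MS/MS. % free = buffer-chamber / plasma-chamber concentration × 100.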

[15] = Drug uptake in mouse serum at 400 mg/kg, po measured at 22 mins by UPLC-MS/MS method; format: ADME, organism-based; conditions: read-out: Drug uptake
Outline: (§4)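 Single oral dose (400 mg/kg, 7 mice; 600 mg/kg, 6 mice), dissolved in DMSO and suspended in 0.5% hydroxyethylcellulose–0.1% Tween 80. Blood taken by cardiac puncture under chloroform, one mouse per time point, 15–120 min. Serum proteins precipitated with 2 volumes acetonitrile; analysed by UPLC-MS/MS against blank human serum calibration. Half-life read from the concentration–time curve.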

[16] = system: Serum; assay: Drug uptake in mouse serum at 400 mg/kg, po measured at 90 mins by UPLC-MS/MS method; format: ADME, organism-based; conditions: in vivo, 1.5 h, BLD = below limit of detection; outline: as §4
[17] = system: Serum; assay: Drug uptake in mouse serum at 400 mg/kg, po measured at 120 mins by UPLC-MS/MS method; format: ADME, organism-based; conditions: in vivo, 2 h, BLD = below limit of detection; outline: as §4
[18] = Drug uptake in mouse serum at 600 mg/kg, po measured at 45 mins by UPLC-MS/MS method; format: ADME, organism-based; conditions: read-out: Drug uptake; outline: as §4
[19] = Drug uptake in mouse serum at 600 mg/kg, po measured at 60 mins by UPLC-MS/MS method; format: ADME, organism-based; conditions: read-out: Drug uptake; outline: as §4
[20] = Drug uptake in mouse serum at 600 mg/kg, po measured at 90 mins by UPLC-MS/MS method; format: ADME, organism-based; conditions: read-out: Drug uptake; outline: as §4
[21] = Drug uptake in mouse serum at 600 mg/kg, po measured at 120 mins by UPLC-MS/MS method; format: ADME, organism-based; conditions: read-out: Drug uptake; outline: as §4
[22] = system: Mus musculus; assay: Tmax in mouse at 400 mg/kg, po by UPLC-MS/MS method; format: ADME, organism-based; conditions: in vivo
Outline: (§5)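 Single oral dose in DMSO suspended in 0.5% hydroxyethylcellulose–0.1% Tween 80, given to 7 (400 mg/kg) or 6 (600 mg/kg) mice. Serum came from cardiac puncture under chloroform, one mouse per time point, 15–120 min. Acetonitrile-precipitated serum was analysed by UPLC-MS/MS against calibration in blank human serum.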

[23] = system: Mus musculus; assay: Cmax in mouse at 400 mg/kg, po by UPLC-MS/MS method; format: ADME, organism-based; parameters: dose 400 mg/kg, route oral; conditions: in vivo; outline: as §4
[24] = system: Mus musculus; assay: Cmax in mouse at 600 mg/kg, po by UPLC-MS/MS method; format: ADME, organism-based; parameters: dose 600 mg/kg, route oral; conditions: in vivo; outline: as §4
[25] = system: Mus musculus; assay: AUC (0 to 120 mins) in mouse at 400 mg/kg, po by UPLC-MS/MS method; format: ADME, organism-based; parameters: dose 400 mg/kg, time < 2 hr, route oral; conditions: in vivo, 2 h
[26] = system: Mus musculus; assay: Time at which drug concentration stays above 3 uM in mouse at 400 mg/kg, po by UPLC-MS/MS method; format: ADME, organism-based; conditions: in vivo; outline: as §5
[27] = system: Mus musculus; assay: Drug metabolism in mouse assessed as M+32 metabolite formation at 400 to 600 mg/kg, po by UPLC-MS/MS method; format: ADME, organism-based; conditions: in vivo
[28] = system: Liver; assay: Half life in mouse liver microsomes; format: ADME, microsome; outline: as §2

In the case of `CC(=O)O[C@H]1C[C@H]2[C@@H]([C@H](OC(C)=O)C[C@@H]3C[C@H](N)CC[C@@]32C)[C@@H]2CC[C@H]([C@H](C)CCCNCCCCNc3ccnc4cc(Cl)ccc34)[C@@]12C`, the Activity [1] is reported as “Non-Toxic”, the Activity [2] is reported as 88% and the Activity [3] is reported as 45%. The Activity [4] was “Non-Toxic”, the Activity [5] was “Non-Toxic” and the logD [6] was 2.07. For the same compound, the CLH [7] was < 23 µL/min/mg, the Stability [8] was > 85% and the IC50 [9] was 1100 nM. It also gave an IC50 [10] of 1200 nM, an IC50 [11] of 1400 nM and a solubility thermodynamic [12] of 640 µg/mL (≈ 902 µM). The Papp [13] was 24.6 ×10⁻⁶ cm/s, the PPB [14] was > 99% and the concentration at 22 min [15] was 7.8 µM. The Drug uptake [16] was “Bld”, the Drug uptake [17] was “Bld” and the concentration at 0.75 h [18] was 3.1 µM. The concentration at 1 h [19] was 2.5 µM, the concentration at 1.5 h [20] was 4 µM and the concentration at 2 h [21] was 2.4 µM. For the same compound, the Tmax [22] was 22 min, the Cmax [23] was 7.8 µM and the Cmax [24] was 11.9 µM. For the same compound, the AUC [25] was 253 µM·min, the Time [26] was > 45 min and the Drug metabolism [27] was “Metabolite_Notdetected”. The t1/2 [28] was > 60 min.
